Results reported in article PMC10125284 (ACS Bio & Med Chem Au, 2022).
“Also recorded” adds a separate entry of the source. Where two headings read alike, the source gives them in different places.

Key:
[1] = biological target: T1, Tsr (Escherichia coli, UniProt P02942); experiment: FRET; format: cell-based; settings: for effect of adaptation to L-serine on FRET response to ligand: Tsr adapted to 200 μM L-serine; for FRET response (kinase activity): Tsr as sole receptor, buffer-adapted
[2] = biological target: Tsr^R64A (Escherichia coli, UniProt P02942, R64A); experiment: Microfluidic chemotaxis assay, cells expressing Tsr^R64A as sole receptor; format: cell-based
[3] = biological target: T2, Tsr-LBD (Escherichia coli, UniProt P02942); experiment: Microscale thermophoresis; format: binding; settings: for binding to Tsr-LBD in competition (MST): pocket saturated with high concentration of L-serine (25 mM)
T2 sequence (P02942 30-190): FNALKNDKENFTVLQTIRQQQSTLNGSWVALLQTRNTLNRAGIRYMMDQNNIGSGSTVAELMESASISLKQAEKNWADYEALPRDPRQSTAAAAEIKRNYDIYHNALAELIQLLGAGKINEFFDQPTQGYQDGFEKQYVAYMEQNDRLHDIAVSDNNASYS
Outline: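 Tsr residues 30-190 carrying an N-terminal 6×His tag were expressed in E. coli after 1 mM IPTG induction for 6 h at 28 °C. The protein was purified by Ni affinity and gel filtration (50 mM Tris-HCl pH 8.0, 200 mM NaCl) and labelled with a RED-tris-NTA His-tag dye. Compound serial dilutions in HEPES buffer were mixed 1:1 with protein and read in capillaries at 60% excitation and 20% MST power. Kd came from dose-response fits of normalised traces, temperature-jump/thermophoresis mode.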

[4] = biological target: T3, Tsar (Escherichia coli, UniProt P02942+P07017); experiment: Microfluidic chemotaxis assay, UU1250 expressing hybrid Tsar as sole receptor; format: cell-based; settings: cells expressing hybrid Tsar as sole receptor
[5] = biological target: T4, Tasr (Escherichia coli, UniProt P02942+P07017); experiment: Microfluidic chemotaxis assay, UU1250 expressing hybrid Tasr as sole receptor; format: cell-based; settings: cells expressing hybrid Tasr as sole receptor
[6] = biological target: Tsr^R64AN68A (Escherichia coli, UniProt P02942, N68A/R64A); experiment: Microfluidic chemotaxis assay, cells expressing Tsr^R64AN68A as sole receptor; format: cell-based
[7] = biological target: T5, Tsr^N68A (Escherichia coli, UniProt P02942, N68A); experiment: FRET assay, cells expressing Tsr^N68A as sole receptor; format: cell-based
[8] = test system: wild-type E. coli strain RP437; experiment: Microfluidic chemotaxis assay, wild-type strain RP437; format: cell-based, Escherichia coli; settings: wild-type E. coli RP437, all five chemoreceptors
[9] = biological target: T1, Tsr; experiment: Microfluidic chemotaxis assay, UU1250 expressing Tsr as sole receptor; format: cell-based; settings: UU1250 expressing wild-type Tsr as sole receptor and GFP
[10] = biological target: T5, Tsr^N68A; experiment: Microfluidic chemotaxis assay, cells expressing Tsr^N68A as sole receptor; format: cell-based
[11] = biological target: T6, Tar (Escherichia coli, UniProt P07017); experiment: Microfluidic chemotaxis assay, UU1250 expressing Tar as sole receptor; format: cell-based; settings: cells expressing Tar as sole receptor
[12] = biological target: T2, Tsr-LBD; settings: read-out: Kd, previously reported; cited from earlier work
[13] = test system: wild-type RP437; experiment: FRET assay, wild-type RP437; format: cell-based, Escherichia coli
[14] = biological target: T4, Tasr; experiment: FRET assay, cells expressing Tasr as sole receptor; format: cell-based
[15] = biological target: T6, Tar; experiment: FRET assay, cells expressing Tar as sole receptor; format: cell-based
[16] = biological target: T3, Tsar; experiment: FRET assay, cells expressing Tsar as sole receptor; format: cell-based

T3 sequence (P02942 1-201): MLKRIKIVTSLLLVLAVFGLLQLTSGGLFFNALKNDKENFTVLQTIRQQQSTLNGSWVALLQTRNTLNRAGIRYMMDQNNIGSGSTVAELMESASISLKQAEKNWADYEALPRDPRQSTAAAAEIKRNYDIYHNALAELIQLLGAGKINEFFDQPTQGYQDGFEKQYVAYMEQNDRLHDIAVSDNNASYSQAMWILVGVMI
T3 sequence (P07017 200-553): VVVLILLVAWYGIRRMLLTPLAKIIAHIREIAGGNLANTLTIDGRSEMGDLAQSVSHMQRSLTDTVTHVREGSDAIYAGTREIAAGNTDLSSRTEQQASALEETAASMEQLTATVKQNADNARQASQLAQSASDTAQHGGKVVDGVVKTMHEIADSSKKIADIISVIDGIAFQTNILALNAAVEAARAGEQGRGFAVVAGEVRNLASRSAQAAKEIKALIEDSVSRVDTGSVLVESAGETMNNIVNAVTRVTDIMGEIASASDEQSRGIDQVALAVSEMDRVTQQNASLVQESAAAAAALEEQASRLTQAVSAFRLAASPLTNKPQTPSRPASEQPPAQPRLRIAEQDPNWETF
T6 sequence (P07017 whole entry, the tested form may be a part): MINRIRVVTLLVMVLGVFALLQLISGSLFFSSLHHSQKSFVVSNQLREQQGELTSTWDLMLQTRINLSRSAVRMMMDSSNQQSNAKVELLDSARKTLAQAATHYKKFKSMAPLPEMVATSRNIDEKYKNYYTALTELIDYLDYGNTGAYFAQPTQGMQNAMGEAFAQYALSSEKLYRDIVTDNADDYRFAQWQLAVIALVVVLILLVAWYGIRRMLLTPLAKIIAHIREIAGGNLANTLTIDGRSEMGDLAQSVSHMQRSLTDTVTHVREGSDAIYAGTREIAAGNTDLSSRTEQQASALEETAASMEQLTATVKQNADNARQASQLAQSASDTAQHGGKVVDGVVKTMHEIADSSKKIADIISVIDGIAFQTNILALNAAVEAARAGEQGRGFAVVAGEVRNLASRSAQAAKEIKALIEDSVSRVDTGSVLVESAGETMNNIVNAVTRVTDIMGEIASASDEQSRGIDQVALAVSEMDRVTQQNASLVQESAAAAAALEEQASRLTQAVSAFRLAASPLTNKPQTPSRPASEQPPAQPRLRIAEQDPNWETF
Chain of Tsr^R64A (P02942 whole entry R64A, the tested form may be a part): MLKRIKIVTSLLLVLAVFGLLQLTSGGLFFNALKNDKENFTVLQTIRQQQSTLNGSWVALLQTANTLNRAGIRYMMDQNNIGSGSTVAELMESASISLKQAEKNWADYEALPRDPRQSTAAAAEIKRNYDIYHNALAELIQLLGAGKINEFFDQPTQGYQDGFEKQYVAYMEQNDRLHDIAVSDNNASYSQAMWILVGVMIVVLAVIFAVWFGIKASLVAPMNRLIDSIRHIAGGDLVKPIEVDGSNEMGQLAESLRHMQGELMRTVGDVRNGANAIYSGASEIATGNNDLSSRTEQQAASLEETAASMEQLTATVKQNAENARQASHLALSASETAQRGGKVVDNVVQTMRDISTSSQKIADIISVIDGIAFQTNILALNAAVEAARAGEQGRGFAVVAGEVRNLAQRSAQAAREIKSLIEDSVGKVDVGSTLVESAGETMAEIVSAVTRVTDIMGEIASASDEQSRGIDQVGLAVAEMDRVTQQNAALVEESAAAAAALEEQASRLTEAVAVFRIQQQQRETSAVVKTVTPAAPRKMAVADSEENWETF
T4 sequence (P07017 1-199): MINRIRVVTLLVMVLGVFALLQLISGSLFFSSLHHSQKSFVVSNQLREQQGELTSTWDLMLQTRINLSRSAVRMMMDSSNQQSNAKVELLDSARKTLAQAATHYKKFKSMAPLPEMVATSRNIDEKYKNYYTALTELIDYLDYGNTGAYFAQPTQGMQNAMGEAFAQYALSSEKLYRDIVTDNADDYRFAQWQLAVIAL
T4 sequence (P02942 202-551): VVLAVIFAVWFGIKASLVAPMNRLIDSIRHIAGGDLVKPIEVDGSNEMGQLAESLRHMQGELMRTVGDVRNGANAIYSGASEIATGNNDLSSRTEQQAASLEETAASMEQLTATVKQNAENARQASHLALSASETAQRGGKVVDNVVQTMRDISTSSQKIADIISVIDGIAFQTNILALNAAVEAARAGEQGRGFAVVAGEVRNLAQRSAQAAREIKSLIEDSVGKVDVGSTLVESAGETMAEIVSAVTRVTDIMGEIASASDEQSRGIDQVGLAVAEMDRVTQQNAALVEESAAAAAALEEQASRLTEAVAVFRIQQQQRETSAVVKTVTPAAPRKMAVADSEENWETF
T5 sequence (P02942 whole entry N68A): as the sequence (P02942 whole entry R64A, the tested form may be a part) above, with A64R, N68A counted along it
T1 sequence (P02942 whole entry): as the sequence (P02942 whole entry R64A, the tested form may be a part) above, with A64R counted along it
Chain of Tsr^R64AN68A (P02942 whole entry R64A/N68A): as the sequence (P02942 whole entry R64A, the tested form may be a part) above, with N68A counted along it

CC(C)C[C@H](N)C(=O)O [L-leucine]
effect of adaptation to L-serine on FRET response to ligand [1]: significantly inhibited
FRET response (kinase activity) [1]: repellent response
chemotactic response (microfluidic), compared with wild-type Tsr [2]: no response or much weaker responses
Kd [3]: 23.6 ± 6.8 mM
binding to Tsr-LBD in competition (MST) [3]: could not bind
chemotactic response (microfluidic) [4]: repellent responses
chemotactic response (microfluidic) [5]: no response
chemotactic response (microfluidic), compared with wild-type Tsr [6]: no response or much weaker responses
FRET response [7]: strong attractant response
chemotactic response (microfluidic) [8]: repellent responses
chemotactic response (microfluidic) [9]: repellent response
chemotactic response (microfluidic), compared with wild-type Tsr [10]: attractant response
chemotactic response (microfluidic) [11]: no response

N[C@@H](CO)C(=O)O [L-serine]
FRET response (kinase activity) [1]: attractant response
chemotactic response (microfluidic), compared with wild-type Tsr [2]: weaker attractant responses
Kd [3]: 0.207 mM
chemotactic response (microfluidic), compared with wild-type Tsr [6]: weaker attractant responses
chemotactic response (microfluidic) [9]: drifted up the L-serine gradient
chemotactic response (microfluidic), compared with wild-type Tsr [10]: weaker attractant responses
Kd [12]: 0.0356 mM

NC1(C(=O)O)CCCCC1 [ACHC, 1-aminocyclohexanecarboxylic acid]
FRET response [13]: repellent response
effect of adaptation to L-serine on FRET response to ligand [1]: significantly inhibited
FRET response (kinase activity) [1]: repellent response
chemotactic response (microfluidic), compared with wild-type Tsr [2]: weaker repellent responses
Kd [3]: 10.6 ± 2.4 mM
binding to Tsr-LBD in competition (MST) [3]: could not bind
chemotactic response (microfluidic) [4]: robust repellent responses
chemotactic response (microfluidic) [5]: did not show obvious responses
chemotactic response (microfluidic), compared with wild-type Tsr [6]: weaker repellent responses
FRET response [14]: no or only a weak response
chemotactic response (microfluidic) [8]: robust repellent responses
FRET response [15]: no or only a weak response
FRET response [16]: repellent response
chemotactic response (microfluidic) [9]: robust repellent response
chemotactic response (microfluidic), compared with wild-type Tsr [10]: weaker repellent responses; also recorded: weak repellent response
chemotactic response (microfluidic) [11]: did not show obvious responses
